Converted amounts (≈) assume the structure as drawn. The source made the active and inactive calls. No cut-off for these calls is given here.
Tests used:
Escherichia coli [1] = experiment: Antibacterial activity against Escherichia coli C600 expressing ESBL SHV2; format: functional
Outline: (§1)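 MIC by agar dilution (CLSI M7-A7) on Mueller-Hinton agar with twofold serial drug dilutions; 10^4 CFU spotted per spot; aerobic incubation 18 to 20 h at 35°C; MIC read as lowest concentration preventing visible growth.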

Pseudomonas aeruginosa [2] = experiment: Antibacterial activity against Pseudomonas aeruginosa 93; format: functional; outline: as §1
Escherichia coli [3] = experiment: Antibacterial activity against Escherichia coli C600 expressing ESBL CTX-M18; format: functional; outline: as §1
Escherichia coli [4] = experiment: Antibacterial activity against Escherichia coli C600 expressing ESBL SHV3; format: functional; outline: as §1
Escherichia coli [5] = experiment: Antibacterial activity against Escherichia coli C600 expressing ESBL TEM3; format: functional; outline: as §1
Pseudomonas aeruginosa [6] = experiment: Antibacterial activity against Pseudomonas aeruginosa PAO1456 expressing constitutive AmpC; format: functional
Outline: (§2)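 Agar dilution MIC per NCCLS (CLSI) M7-A7 on Mueller-Hinton agar with twofold serial drug dilutions. Inoculum 10^4 CFU per spot, aerobic incubation 18 to 20 h at 35°C. MIC is the lowest concentration preventing visible growth.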

Escherichia coli [7] = experiment: Antibacterial activity against Escherichia coli C600 expressing ESBL SHV4; format: functional; outline: as §1
Pseudomonas aeruginosa [8] = experiment: Antibacterial activity against Pseudomonas aeruginosa KG3056 producing MexCD-OprJ efflux pump; format: functional; outline: as §2
Escherichia coli [9] = experiment: Antibacterial activity against Escherichia coli C600 expressing SHV1; format: functional; outline: as §1
Escherichia coli [10] = experiment: Antibacterial activity against Escherichia coli C600 expressing ESBL TEM4; format: functional; outline: as §1
Pseudomonas aeruginosa [11] = experiment: Antibacterial activity against Pseudomonas aeruginosa KG4545 producing MexXY efflux pump; format: functional; outline: as §2
Pseudomonas aeruginosa [12] = experiment: Antibacterial activity against Pseudomonas aeruginosa PAO4222; format: functional; outline: as §2
Escherichia coli [13] = experiment: Antibacterial activity against Escherichia coli C600 expressing ESBL TEM5; format: functional; outline: as §1
Escherichia coli [14] = experiment: Antibacterial activity against Escherichia coli C600 expressing ESBL TEM7; format: functional; outline: as §1
Escherichia coli [15] = experiment: Antibacterial activity against Escherichia coli C600 expressing TEM1; format: functional; outline: as §1
Escherichia coli [16] = experiment: Antibacterial activity against Escherichia coli C600 expressing ESBL TEM8; format: functional; outline: as §1
Escherichia coli [17] = experiment: Antibacterial activity against Escherichia coli C600 expressing ESBL TEM9; format: functional; outline: as §1
Escherichia coli [18] = experiment: Antibacterial activity against Escherichia coli C600 expressing ESBL TEM6; format: functional; outline: as §1
Pseudomonas aeruginosa [19] = experiment: Antibacterial activity against imipenem-resistant Pseudomonas aeruginosa; format: functional; outline: as §2
Pseudomonas aeruginosa [20] = experiment: Reduction in susceptibility against Pseudomonas aeruginosa PAO1 after single passage; format: functional, organism-based
Outline: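 PAO1 passaged daily for five consecutive days in fresh Mueller-Hinton broth with twofold drug dilution series. Each next inoculum came from the tube at one-fourth the MIC. MIC change was followed across passages.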

Escherichia coli [21] = experiment: Antibacterial activity against Escherichia coli C600 expressing ESBL CTX-M3; format: functional; outline: as §1
Pseudomonas aeruginosa [22] = experiment: Efficacy against Pseudomonas aeruginosa 93 pulmonary infection in mouse assessed as reduction in bacterial counts at 10 mg/kg, sc; format: functional, organism-based; parameters: dose 10 mg/kg
Outline: (§3)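 Male ICR mice (4 weeks), made neutropenic with cyclophosphamide 200 mg/kg ip 4 days before infection. Under pentobarbital anesthesia (50 mg/kg iv) they were challenged intranasally with 3.30 log10 CFU of strain 93, grown on tryptic soy agar 35°C 20 h and suspended in saline. Dosed sc twice daily for 3 days from 3 h post-infection. Lung viable counts taken the day after last dose; 6 mice/dose.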

Pseudomonas aeruginosa [23] = experiment: Antibacterial activity against Pseudomonas aeruginosa 22029 expressing metallo beta lactamase; format: functional; outline: as §2
Pseudomonas aeruginosa [24] = experiment: Efficacy against Pseudomonas aeruginosa 93 pulmonary infection in mouse assessed as reduction in bacterial counts at 2 mg/kg, sc; format: functional, organism-based; parameters: dose 2 mg/kg; outline: as §3
Pseudomonas aeruginosa [25] = experiment: Antibacterial activity against Pseudomonas aeruginosa PAO1; format: functional; outline: as §2
Pseudomonas aeruginosa [26] = experiment: Antibacterial activity against ceftazidime-resistant Pseudomonas aeruginosa; format: functional; outline: as §2
Pseudomonas aeruginosa [27] = experiment: Antibacterial activity against Pseudomonas aeruginosa FP1380 expressing constitutive AmpC; format: functional; outline: as §1
Pseudomonas aeruginosa [28] = experiment: Antibacterial activity against Pseudomonas aeruginosa PAO4069 expressing inducible AmpC; format: functional; outline: as §2
Pseudomonas aeruginosa [29] = experiment: Antibacterial activity against Pseudomonas aeruginosa; format: functional; outline: as §2
Pseudomonas aeruginosa [30] = experiment: Antibacterial activity against ciprofloxacin-resistant Pseudomonas aeruginosa; format: functional; outline: as §2
Escherichia coli [31] = experiment: Antibacterial activity against Escherichia coli C600 expressing TEM2; format: functional; outline: as §1
Escherichia coli [32] = experiment: Antibacterial activity against Escherichia coli C600; format: functional; outline: as §1
Pseudomonas aeruginosa [33] = experiment: Antibacterial activity against Pseudomonas aeruginosa KG2212 producing MexAB-OprM efflux pump; format: functional; outline: as §2
Pseudomonas aeruginosa [34] = experiment: Antibacterial activity against Pseudomonas aeruginosa KG4001 producing MexEF-OprN efflux pump; format: functional; outline: as §2
Escherichia coli [35] = experiment: Antibacterial activity against Escherichia coli C600 expressing ESBL OXA2; format: functional; outline: as §1
Escherichia coli [36] = experiment: Antibacterial activity against Escherichia coli C600 expressing OXA1; format: functional; outline: as §1

Molecule `CC(C)(O/N=C(\C(=O)N[C@@H]1C(=O)N2C(C(=O)[O-])=C(C[n+]3ccccc3)CS[C@H]12)c1csc(N)n1)C(=O)O` [CEFTAZIDIME] has an MIC (Escherichia coli [1]) of 128 µg/mL (≈ 234 µM), an MIC (Pseudomonas aeruginosa [2]) of 1 µg/mL (≈ 1.83 µM) and an MIC (Escherichia coli [3]) of 4 µg/mL (≈ 7.32 µM). For the same molecule, the MIC (Escherichia coli [4]) was > 128 µg/mL, the MIC (Escherichia coli [5]) was 32 µg/mL (≈ 58.5 µM) and the MIC (Pseudomonas aeruginosa [6]) was 32 µg/mL (≈ 58.5 µM). The MIC (Escherichia coli [7]) was 128 µg/mL (≈ 234 µM), the MIC (Pseudomonas aeruginosa [8]) was 0.5 µg/mL (≈ 0.915 µM) and the MIC (Escherichia coli [9]) was 1 µg/mL (≈ 1.83 µM). For the same molecule, the MIC (Escherichia coli [10]) was 32 µg/mL (≈ 58.5 µM), the MIC (Pseudomonas aeruginosa [11]) was 2 µg/mL (≈ 3.66 µM) and the MIC (Pseudomonas aeruginosa [12]) was 2 µg/mL (≈ 3.66 µM). For the same molecule, the MIC (Escherichia coli [13]) was 32 µg/mL (≈ 58.5 µM), the MIC (Escherichia coli [14]) was 64 µg/mL (≈ 117 µM) and the MIC (Escherichia coli [15]) was 0.25 µg/mL (≈ 0.457 µM). The MIC (Escherichia coli [16]) was 128 µg/mL (≈ 234 µM), the MIC (Escherichia coli [17]) was 32 µg/mL (≈ 58.5 µM) and the MIC (Escherichia coli [18]) was 64 µg/mL (≈ 117 µM). The MIC50 (Pseudomonas aeruginosa [19]) was 4 µg/mL (≈ 7.32 µM), the MIC90 (Pseudomonas aeruginosa [19]) was 16 µg/mL (≈ 29.3 µM) and the Activity (Pseudomonas aeruginosa [20]) was “Active”. The MIC (Escherichia coli [21]) was 4 µg/mL (≈ 7.32 µM), the Activity (Pseudomonas aeruginosa [22]) was “Active” and the MIC (Pseudomonas aeruginosa [23]) was > 128 µg/mL. For the same molecule, the Activity (Pseudomonas aeruginosa [24]) was “Active”, the MIC (Pseudomonas aeruginosa [25]) was 2 µg/mL (≈ 3.66 µM) and the MIC50 (Pseudomonas aeruginosa [26]) was 64 µg/mL (≈ 117 µM). For the same molecule, the MIC90 (Pseudomonas aeruginosa [26]) was 128 µg/mL (≈ 234 µM), the MIC (Pseudomonas aeruginosa [27]) was > 128 µg/mL and the MIC (Pseudomonas aeruginosa [28]) was 2 µg/mL (≈ 3.66 µM). It also gave an MIC50 (Pseudomonas aeruginosa [29]) of 2 µg/mL (≈ 3.66 µM), an MIC90 (Pseudomonas aeruginosa [29]) of 16 µg/mL (≈ 29.3 µM) and an MIC50 (Pseudomonas aeruginosa [30]) of 8 µg/mL (≈ 14.6 µM). For the same molecule, the MIC90 (Pseudomonas aeruginosa [30]) was 64 µg/mL (≈ 117 µM), the MIC (Escherichia coli [31]) was 1 µg/mL (≈ 1.83 µM) and the MIC (Escherichia coli [32]) was 0.25 µg/mL (≈ 0.457 µM). The MIC (Pseudomonas aeruginosa [33]) was 2 µg/mL (≈ 3.66 µM), the MIC (Pseudomonas aeruginosa [34]) was 2 µg/mL (≈ 3.66 µM) and the MIC (Escherichia coli [35]) was 4 µg/mL (≈ 7.32 µM). It also gave an MIC (Escherichia coli [36]) of 0.5 µg/mL (≈ 0.915 µM).

With `O=C(O)c1cn(C2CC2)c2cc(N3CCNCC3)c(F)cc2c1=O` [CIPROFLOXACIN] the MIC50 (Pseudomonas aeruginosa [19]) was 1 µg/mL (≈ 3.02 µM), the MIC90 (Pseudomonas aeruginosa [19]) was 8 µg/mL (≈ 24.1 µM) and the MIC50 (Pseudomonas aeruginosa [26]) was 2 µg/mL (≈ 6.04 µM). The MIC90 (Pseudomonas aeruginosa [26]) was 64 µg/mL (≈ 193 µM), the MIC50 (Pseudomonas aeruginosa [29]) was 0.25 µg/mL (≈ 0.754 µM) and the MIC90 (Pseudomonas aeruginosa [29]) was 8 µg/mL (≈ 24.1 µM). It also gave an MIC50 (Pseudomonas aeruginosa [30]) of 8 µg/mL (≈ 24.1 µM) and an MIC90 (Pseudomonas aeruginosa [30]) of 64 µg/mL (≈ 193 µM).

From ChEMBL document CHEMBL1142065, “In vitro and in vivo activities of a new cephalosporin, FR264205, against Pseudomonas aeruginosa” (2007)
